Reference: ChEMBL document CHEMBL3627613, “4-Aminoquinoline derivatives as novel Mycobacterium tuberculosis GyrB inhibitors: Structural optimization, synthesis and biological evaluation” (Eur J Med Chem, 2015)
In brackets after ≈: the same amount, converted by molar mass.

Key:
[1] = test system: Mycobacterium tuberculosis; test: Antimycobacterial activity against Mycobacterium tuberculosis H37Rv assessed as growth inhibition incubated for 7 days by microplate alamar blue assay; format: functional; conditions: 168 h
In short: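 M. tuberculosis H37Rv inoculum from fresh LJ medium, resuspended in 7H9 broth (0.1% casitone, 0.5% glycerol, OADC), set to McFarland No. 1 and diluted 1:20. Two-fold serial compound dilutions in 7H9-S, with growth and sterile controls. Incubated 7 days at 37 °C, then alamar blue overnight. MIC is the lowest concentration preventing the blue-to-pink colour change.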

[2] = target: DNA gyrase subunit A/DNA gyrase subunit B (Mycobacterium tuberculosis (strain ATCC 25618 / H37Rv), UniProt P9WG45+P9WG47); test: Inhibition of DNA gyrase GyrA/GyrB in Mycobacterium tuberculosis incubated for 30 mins assessed as reduction in supercoiling of relaxed relaxed pBR322 DNA by ethidium bromide staining based agarose gel electrophoresis method
Sequence of DNA gyrase subunit A/DNA gyrase subunit B (P9WG45 whole entry): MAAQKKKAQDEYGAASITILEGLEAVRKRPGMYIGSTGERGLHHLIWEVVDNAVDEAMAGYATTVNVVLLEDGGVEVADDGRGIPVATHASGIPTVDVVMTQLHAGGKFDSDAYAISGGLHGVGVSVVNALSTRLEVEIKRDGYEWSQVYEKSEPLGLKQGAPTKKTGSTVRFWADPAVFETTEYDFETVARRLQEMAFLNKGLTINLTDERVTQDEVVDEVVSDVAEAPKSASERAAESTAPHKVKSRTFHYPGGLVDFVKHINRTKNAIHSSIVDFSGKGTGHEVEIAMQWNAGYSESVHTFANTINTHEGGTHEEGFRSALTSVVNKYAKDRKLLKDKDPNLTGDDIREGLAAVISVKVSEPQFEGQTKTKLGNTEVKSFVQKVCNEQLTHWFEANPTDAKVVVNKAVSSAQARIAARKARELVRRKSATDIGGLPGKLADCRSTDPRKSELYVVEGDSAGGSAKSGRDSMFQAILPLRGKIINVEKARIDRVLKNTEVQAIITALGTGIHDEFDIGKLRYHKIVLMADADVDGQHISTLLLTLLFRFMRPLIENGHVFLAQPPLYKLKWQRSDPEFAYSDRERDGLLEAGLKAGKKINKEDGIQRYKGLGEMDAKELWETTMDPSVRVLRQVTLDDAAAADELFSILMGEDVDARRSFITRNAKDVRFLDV
Sequence of DNA gyrase subunit A/DNA gyrase subunit B (P9WG47 whole entry): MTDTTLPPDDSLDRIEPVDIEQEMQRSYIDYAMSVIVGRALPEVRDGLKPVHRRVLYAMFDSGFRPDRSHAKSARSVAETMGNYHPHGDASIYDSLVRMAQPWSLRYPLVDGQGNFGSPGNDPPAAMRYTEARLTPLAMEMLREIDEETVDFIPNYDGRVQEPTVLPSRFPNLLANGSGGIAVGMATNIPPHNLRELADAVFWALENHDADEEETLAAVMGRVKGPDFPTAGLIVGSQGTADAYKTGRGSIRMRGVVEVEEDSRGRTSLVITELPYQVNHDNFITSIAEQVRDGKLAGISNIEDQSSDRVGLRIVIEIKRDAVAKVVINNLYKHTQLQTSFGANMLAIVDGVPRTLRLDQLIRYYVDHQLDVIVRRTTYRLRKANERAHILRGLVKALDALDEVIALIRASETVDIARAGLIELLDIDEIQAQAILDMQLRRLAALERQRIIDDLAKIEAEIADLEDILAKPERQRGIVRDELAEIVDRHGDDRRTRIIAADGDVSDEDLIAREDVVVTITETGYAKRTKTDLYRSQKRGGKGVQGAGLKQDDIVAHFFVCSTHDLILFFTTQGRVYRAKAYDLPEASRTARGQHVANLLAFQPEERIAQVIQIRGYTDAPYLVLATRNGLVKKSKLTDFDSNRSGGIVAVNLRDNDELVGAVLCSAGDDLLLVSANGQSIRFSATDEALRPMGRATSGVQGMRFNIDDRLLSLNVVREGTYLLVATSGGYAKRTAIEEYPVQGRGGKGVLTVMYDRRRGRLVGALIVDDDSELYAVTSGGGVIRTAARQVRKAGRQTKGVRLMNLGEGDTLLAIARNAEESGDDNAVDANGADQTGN

[3] = Cytotoxicity against mouse RAW264.7 cells assessed as inhibition of cell viability at 50 uM incubated for 48 hrs at 37 degC by MTT assay relative to control; format: cell-based; conditions: read-out: INH
In short: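 RAW 264.7 mouse macrophages, 5×10^5 cells per well, exposed to compound for 48 h at 37 °C under 5% CO2. MTT added 4 h before the end. Formazan dissolved in DMSO and absorbance read at 560 nm against blank. Triplicates, run twice.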

DNA gyrase subunit B = DNA gyrase subunit B (Mycobacterium smegmatis, UniProt P0C559); test: Inhibition of Mycobacterium smegmatis DNA gyrase B expressed in Escherichia coli BL21 (DE3) pLysS cells assessed as reduction in ATPase activity incubated for 100 mins by inorganic phosphate detection assay; design: species or system Mycolicibacterium smegmatis
Sequence of DNA gyrase subunit B (P0C559 whole entry): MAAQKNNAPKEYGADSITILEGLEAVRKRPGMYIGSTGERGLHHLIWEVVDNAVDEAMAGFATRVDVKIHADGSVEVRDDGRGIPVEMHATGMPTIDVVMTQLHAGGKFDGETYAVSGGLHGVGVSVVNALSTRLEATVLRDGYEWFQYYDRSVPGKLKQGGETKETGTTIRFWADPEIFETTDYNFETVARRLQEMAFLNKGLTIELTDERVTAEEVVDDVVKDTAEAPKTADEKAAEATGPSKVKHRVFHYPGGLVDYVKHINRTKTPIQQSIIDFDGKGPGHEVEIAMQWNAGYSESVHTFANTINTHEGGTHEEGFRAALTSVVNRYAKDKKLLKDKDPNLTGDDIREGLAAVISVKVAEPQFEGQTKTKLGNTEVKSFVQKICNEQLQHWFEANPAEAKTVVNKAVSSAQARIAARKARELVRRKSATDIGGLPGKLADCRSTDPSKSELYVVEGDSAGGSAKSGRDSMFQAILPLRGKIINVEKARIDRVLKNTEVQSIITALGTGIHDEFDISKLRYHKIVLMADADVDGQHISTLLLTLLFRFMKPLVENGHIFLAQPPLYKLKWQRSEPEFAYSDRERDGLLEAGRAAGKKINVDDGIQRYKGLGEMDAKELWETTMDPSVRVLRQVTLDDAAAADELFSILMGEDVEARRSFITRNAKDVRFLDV

| Compound | MIC [1] [µM] | IC50 [2] [µM] | cytotoxicity at 48 h, 50 µM [3] [%] | IC50 (DNA gyrase subunit B) [µM] |
| --- | --- | --- | --- | --- |
| CCN1CCN(CCCOc2ccc(Nc3c(C(=O)NN)cnc4ccc(OC)cc34)cc2)CC1 | 11.6 (≈ 5.57 µg/mL) | 5.89 | 2.72 | 12.6 |
| CCN1CCN(CCCNc2ccc(Nc3c(C(=O)NN)cnc4ccc(C(F)(F)F)cc34)cc2)CC1 | 30 (≈ 15.5 µg/mL) | 11 | 1.59 | 26.3 |
| CO[C@H]1/C=C/O[C@@]2(C)Oc3c(C)c(O)c4c(O)c(c(/C=N/N5CCN(C)CC5)c(O)c4c3C2=O)NC(=O)/C(C)=C\C=C\[C@H](C)[C@H](O)[C@@H](C)[C@@H](O)[C@@H](C)[C@H](OC(C)=O)[C@@H]1C [RIFAMPIN] | 0.23 (≈ 0.189 µg/mL) | – | – | – |
| CCOC(=O)c1cnc2ccc(F)cc2c1Nc1ccc(NCCCN2CCOCC2)cc1 | 13.4 (≈ 6.09 µg/mL) | 4.61 | 19.6 | 11.3 |
| CCN1CCN(CCCOc2ccc(Nc3c(C(=O)NN)cnc4ccccc34)cc2)CC1 | 13.9 (≈ 6.25 µg/mL) | 16.7 | 18.2 | 28.4 |
| COc1c(N2C[C@@H]3CCCN[C@@H]3C2)c(F)cc2c(=O)c(C(=O)O)cn(C3CC3)c12 [MOXIFLOXACIN] | 1.26 (≈ 0.506 µg/mL) | – | – | > 50 |
| NNC(=O)c1cnc2ccc(F)cc2c1Nc1ccc(NCCCN2CCOCC2)cc1 | 23.6 (≈ 10.3 µg/mL) | 10.6 | 29.1 | 18.7 |
| NNC(=O)c1cnc2ccccc2c1Nc1ccc(OCCCN2CCOCC2)cc1 | 2.4 (≈ 1.01 µg/mL) | 0.72 | 44.6 | 0.97 |
| CCN1CCN(CCCNc2ccc(Nc3c(C(=O)O)cnc4ccccc34)cc2)CC1 | 11.8 (≈ 5.12 µg/mL) | 5.88 | 32.3 | 11.3 |
| O=C(O)c1cnc2ccc(F)cc2c1Nc1ccc(OCCCN2CCOCC2)cc1 | 14.7 (≈ 6.25 µg/mL) | 16.9 | 10.8 | 31.3 |
| NNC(=O)c1cnc2ccc(C(F)(F)F)cc2c1Nc1ccc(OCCCN2CCOCC2)cc1 | 36.4 (≈ 17.8 µg/mL) | 19.9 | 0.07 | 38.7 |
| NNC(=O)c1ccncc1 [ISONIAZID] | 0.66 (≈ 0.0905 µg/mL) | – | – | – |
| CCOC(=O)c1cnc2ccc(OC)cc2c1Nc1ccc(NCCCN2CCOCC2)cc1 | 23.4 (≈ 10.9 µg/mL) | 9.32 | 19.3 | 22.3 |
| CCOC(=O)c1cnc2ccccc2c1Nc1ccc(NCCCN2CCOCC2)cc1 | 14.4 (≈ 6.25 µg/mL) | 8.73 | 1.82 | 17.9 |
| CCOC(=O)c1cnc2ccc(F)cc2c1Nc1ccc(OCCCN2CCN(CC)CC2)cc1 | 3.25 (≈ 1.56 µg/mL) | 11.8 | 21.6 | 23.6 |
| CCOC(=O)c1cnc2ccccc2c1Nc1ccc(NCCCN2CCN(CC)CC2)cc1 | 6.77 (≈ 3.13 µg/mL) | 3.25 | 20.4 | 11.7 |
| CCN1CCN(CCCOc2ccc(Nc3c(C(=O)O)cnc4ccccc34)cc2)CC1 | 27.2 (≈ 11.8 µg/mL) | 10.2 | 13.4 | 21.7 |
| CCN1CCN(CCCNc2ccc(Nc3c(C(=O)NN)cnc4ccc(F)cc34)cc2)CC1 | 3.3 (≈ 1.54 µg/mL) | 0.82 | 6.11 | 1.15 |
| O=C(O)c1cnc2ccc(C(F)(F)F)cc2c1Nc1ccc(NCCCN2CCOCC2)cc1 | 6.59 (≈ 3.13 µg/mL) | 3.77 | 19.1 | 7.89 |
| COc1ccc2ncc(C(=O)NN)c(Nc3ccc(NCCCN4CCOCC4)cc3)c2c1 | 27.8 (≈ 12.5 µg/mL) | 15.3 | 9.59 | 44.9 |

| Compound | MIC [1] [µM] | IC50 [2] [µM] | cytotoxicity at 48 h, 50 µM [3] [%] | IC50 (DNA gyrase subunit B) [µM] |
| --- | --- | --- | --- | --- |
| COc1ccc2ncc(C(=O)O)c(Nc3ccc(NCCCN4CCOCC4)cc3)c2c1 | 28.6 (≈ 12.5 µg/mL) | 12.6 | 16.1 | 38.9 |
| CCN1CCN(CCCNc2ccc(Nc3c(C(=O)O)cnc4ccc(OC)cc34)cc2)CC1 | 3.48 (≈ 1.61 µg/mL) | 0.93 | 20.1 | 1.32 |
| O=C(O)c1cnc2ccccc2c1Nc1ccc(NCCCN2CCOCC2)cc1 | 7.69 (≈ 3.13 µg/mL) | 5.56 | 0.55 | 11.3 |
| CCOC(=O)c1cnc2ccc(OC)cc2c1Nc1ccc(OCCCN2CCOCC2)cc1 | 13.3 (≈ 6.22 µg/mL) | 13.3 | 21.2 | 14.9 |
| CCN1CCN(CCCOc2ccc(Nc3c(C(=O)O)cnc4ccc(F)cc34)cc2)CC1 | 6.91 (≈ 3.13 µg/mL) | 5.96 | 24.2 | 6.82 |
| CCOC(=O)c1cnc2ccc(F)cc2c1Nc1ccc(NCCCN2CCN(CC)CC2)cc1 | 13 (≈ 6.25 µg/mL) | 7.99 | 20.2 | 16.9 |
| CCN1CCN(CCCNc2ccc(Nc3c(C(=O)NN)cnc4ccc(OC)cc34)cc2)CC1 | 13.1 (≈ 6.25 µg/mL) | 2.55 | 2.56 | 3.26 |
| CCOC(=O)c1cnc2ccc(C(F)(F)F)cc2c1Nc1ccc(NCCCN2CCOCC2)cc1 | 49.8 (≈ 25 µg/mL) | 3.12 | 20.2 | 6.62 |
| CCOC(=O)c1cnc2ccc(C(F)(F)F)cc2c1Nc1ccc(OCCCN2CCN(CC)CC2)cc1 | 2.94 (≈ 1.56 µg/mL) | 0.69 | 27.3 | 0.97 |
| CCN1CCN(CCCOc2ccc(Nc3c(C(=O)NN)cnc4ccc(F)cc34)cc2)CC1 | 3.34 (≈ 1.56 µg/mL) | 2.96 | 11.9 | 2.92 |
| O=C(O)c1cnc2ccccc2c1Nc1ccc(OCCCN2CCOCC2)cc1 | 30.7 (≈ 12.5 µg/mL) | 21.8 | 11.3 | > 50 |
| CCN1CCN(CCCOc2ccc(Nc3c(C(=O)O)cnc4ccc(C(F)(F)F)cc34)cc2)CC1 | 19.8 (≈ 9.93 µg/mL) | 3.54 | 13.4 | 7.91 |
| CO[C@@H]1[C@@H](OC(N)=O)[C@@H](O)[C@H](Oc2ccc3c(O)c(NC(=O)c4ccc(O)c(CC=C(C)C)c4)c(=O)oc3c2C)OC1(C)C [NOVOBIOCIN] | > 200 | – | – | – |
| CCN1CCN(CCCOc2ccc(Nc3c(C(=O)NN)cnc4ccc(C(F)(F)F)cc34)cc2)CC1 | 11.5 (≈ 5.95 µg/mL) | 9.33 | 20.1 | 11.9 |
| CCOC(=O)c1cnc2ccc(C(F)(F)F)cc2c1Nc1ccc(OCCCN2CCOCC2)cc1 | 43.1 (≈ 21.7 µg/mL) | 16.4 | 20.2 | 38.8 |
| O=C(O)c1cnc2ccc(F)cc2c1Nc1ccc(NCCCN2CCOCC2)cc1 | 29.5 (≈ 12.5 µg/mL) | 4.44 | 13.1 | 15 |
| O=C(O)c1cnc2ccc(C(F)(F)F)cc2c1Nc1ccc(OCCCN2CCOCC2)cc1 | 13.2 (≈ 6.25 µg/mL) | 14.3 | 22.6 | 27.8 |
| COc1ccc2ncc(C(=O)O)c(Nc3ccc(OCCCN4CCOCC4)cc3)c2c1 | 57.1 (≈ 25 µg/mL) | 12.9 | 11.4 | 20.6 |
| CCOC(=O)c1cnc2ccc(OC)cc2c1Nc1ccc(NCCCN2CCN(CC)CC2)cc1 | 25.4 (≈ 12.5 µg/mL) | 8.52 | 21.4 | 9.55 |
| CCN1CCN(CCCNc2ccc(Nc3c(C(=O)NN)cnc4ccccc34)cc2)CC1 | 13.5 (≈ 6.04 µg/mL) | 9.42 | 3.36 | 10.8 |
